SENP7 inh – SENP7 protease inhibitors, primary screen, biochemical, luminescence, uHTS; AID 434973, 2010; inhibition, % at 5 µM; Sentrin-specific protease 7 (Homo sapiens), Q9BQF6; 330,000 tested, 1.5% active; recombinant SENP7, Z-RLRGG-aminoluciferin luminescence, 40 min;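 active = inhibition above about 50% at the single test dose, limit read from the data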;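 also: plate controls were DMSO with enzyme for no effect and no enzyme buffer wells for full effect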
Target sequence (Q9BQF6 706-1050 limits assumed): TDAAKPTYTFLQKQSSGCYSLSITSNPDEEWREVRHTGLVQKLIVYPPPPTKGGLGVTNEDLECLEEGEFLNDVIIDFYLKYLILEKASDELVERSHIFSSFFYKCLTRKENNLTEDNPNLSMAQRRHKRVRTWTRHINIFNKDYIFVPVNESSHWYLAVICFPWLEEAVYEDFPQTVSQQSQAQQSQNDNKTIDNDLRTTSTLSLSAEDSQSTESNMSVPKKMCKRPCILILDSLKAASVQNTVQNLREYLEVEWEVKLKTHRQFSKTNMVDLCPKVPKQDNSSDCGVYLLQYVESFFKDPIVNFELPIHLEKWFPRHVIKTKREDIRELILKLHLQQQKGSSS
SENP1 inh – human SENP1 catalytic domain inhibitors, primary screen, biochemical, FRET, uHTS | Sentrin-specific protease 1 (Homo sapiens), Q9P0U3 | recombinant SENP1 catalytic domain, CyPet-SUMO1-YPet FRET cleavage | inhibition, % at 10 µM | 360,000 tested, 0.21% active | AID 624204, 2012;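 active = inhibition at least 30% at 10 µM, raw YFP signal under a set limit, fluorescence ratio 0.5 to 1.5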;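 also: 0% = enzyme with DMSO and 100% = no enzyme wells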
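Test system: human SENP1 catalytic domain; medium: Tris pH 8 buffer plus EDTA, NaCl, BME, BSA, NP40, catalase; incubation: 50 min reaction at room temperature; technique: FRET, CFP and YFP emission; controls: no-enzyme low control and enzyme-plus-DMSO high control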
HSP90 refold inh – HSP90 inhibitors, primary screen, cell lysate, luminescence; Heat shock protein HSP 90 (rabbit reticulocyte lysate; luciferase refolding); Rabbit reticulocyte lysate, luciferase refolding luminescence, 3 h; inhibition, % at 5.6 µM; 290,000 tested, 0.91% active; AID 1789, 2009;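 active = inhibition above the screen-wide mean plus 3 SD, computed separately per campaign, cut at about 16% in these data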;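 also: 0% = DMSO wells and 100% = 60 µM geldanamycin wells; inhibitors lower the luminescence because luciferase stays unfolded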
SENP8 block-1 – human SENP8 protease inhibitors, primary screen, biochemical, fluorescence, Nedd8 protein substrate, uHTS. recombinant SENP8. inhibition, % at 20 µM. 360,000 tested, 0.64% active; in the data active = inhibition mostly above about 40%, no sharp cut-off; inactive = mostly below about 27%
Target sequence (Q96LD8 whole entry, looked up): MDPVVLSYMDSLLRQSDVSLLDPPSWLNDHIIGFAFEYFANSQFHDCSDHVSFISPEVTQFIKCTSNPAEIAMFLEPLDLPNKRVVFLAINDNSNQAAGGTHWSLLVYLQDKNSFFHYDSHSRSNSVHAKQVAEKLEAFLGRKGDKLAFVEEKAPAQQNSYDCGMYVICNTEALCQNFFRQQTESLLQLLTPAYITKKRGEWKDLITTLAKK
SENP8 block-2 – SENP8 protease inhibitors, primary screen, biochemical, luminescence; AID 2540, 2010; purified SENP8, Z-RLRGG-aminoluciferin cleavage; inhibition, % at 10 µM; 330,000 tested, 1.2% active; in the data active = inhibition above about 50%
SENP6 inh – SENP6 protease inhibitors, primary screen, biochemical, luminescence, uHTS; Sentrin-specific protease 6 (Homo sapiens), Q9GZR1; Recombinant SENP6 catalytic domain, aminoluciferin luminescence; inhibition, % at 10 µM; 330,000 tested, 1.8% active;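 active = inhibition above about 50% at the single tested dose, limit read from the data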;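 also: plate controls were DMSO wells with enzyme for no effect and DMSO wells lacking enzyme for full effect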
SENP8 conf – SENP8 protease inhibitors, retest, confirmation, biochemical, luminescence, single concentration | inhibition, % at 12.5 µM | shares compounds with SENP7 inh | Recombinant SENP8, Z-RLRGG-aminoluciferin luminescence, 60 min | 6,200 tested, 40% active | AID 488912, 2010;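 active = mean inhibition across replicates above about 50%, limit read from the data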
SENP6 confirm – SENP6 protease inhibitors, confirmation, biochemical, luminescence, single concentration. recombinant SENP6, Z-RLRGG-aminoluciferin luminescence. shares compounds with SENP7 inh. 6,200 tested, 58% active. inhibition, % at 12.5 µM
SENP7 conf – SENP7 protease inhibitors, retest, confirmation, biochemical, luminescence, single concentration | shares compounds with SENP7 inh | recombinant SENP7, Z-RLRGG-aminoluciferin luminescence, 40 min | inhibition, % at 12.5 µM | 6,200 tested, 69% active
Casp3 select – caspase-3 protease inhibitors, confirmation, selectivity assay for SENP inhibitor project, biochemical, single concentration; shares compounds with SENP7 inh; inhibition, % at 12.5 µM; purified caspase-3, Z-DEVD-aminoluciferin luminescence, 60 min; 6,200 tested, 60% active;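 active = mean inhibition above about 50%, limit read from the data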;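 also: plate controls were enzyme with DMSO for no effect and wells without caspase-3 for full effect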
SENP luc ctr – interferes with luciferase luminescence in SENP counter-screen | 6,200 tested, 39% active | inhibition, % at 12.5 µM | shares compounds with SENP7 inh | Pre-incubated SENP8/Z-RLRGG-aminoluciferin, luciferase luminescence interference;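 active = mean inhibition above about 50% when retested at one dose, limit read from the data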;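 also: plate controls were DMSO wells with completed reaction for no effect and substrate without enzyme for full effect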
Active calls of the source: *; . = no result shown. Rows were chosen to be rich in hits. Some 2.9% of all compounds tested hit in one or more screens of this group.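 The calls were made as follows, unless noted: active = mean inhibition above about 50% in the one-dose retest (limit read from the data); inactive = the rest.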

SMILES	SENP7 inh	SENP1 inh	HSP90 refold inh	SENP8 block-1	SENP8 block-2	SENP6 inh	SENP8 conf	SENP6 confirm	SENP7 conf	Casp3 select	SENP luc ctr
Cc1cccc(S(=O)Cc2ccc(C(=O)NC3CCN(Cc4ccccc4)CC3)o2)c1 (stereo not drawn)	-9	0	-4	8	1	-2	.	.	.	.	.
O=C(NN/C(=N/S(=O)(=O)c1ccc(Cl)cc1)c1ccccc1)c1ccc(O)cc1	97*	0	3	-60	95*	96*	73*	63*	89*	87*	88*
O=C(Nc1ccc(F)c([N+](=O)[O-])c1)c1ccc2c(c1)OCCO2	69*	1	-2	9	29	57*	31	41	87*	61*	40
CC(=O)NC1Sc2ccccc2N=C1c1ccccc1 (stereo not drawn)	85*	2	1	-70	84*	89*	-2	69*	97*	66*	31
CC(C)OCCCNC(=O)c1cccc2c1C(=O)c1ccc(Cl)cc1S2(=O)=O	-3	5	.	15	0	6	.	.	.	.	.
O=C(Nc1sc2c(c1C(=O)O)CCCCC2)c1cccs1	71*	0	2	-61	95*	96*	98*	98*	102*	94*	96*
CSc1ncccc1C(=O)OCc1ccccc1	18	1	2	21	26	54*	9	19	60*	32	32
CCOc1ccc(-c2nnc(-c3ccccc3)o2)cc1	93*	-1	13	-131	91*	96*	9	8	9	2	3
COc1cccc(NC(=O)COc2ccccc2C(N)=O)c1	39	2	0	14	38	65*	30	27	71*	75*	52*
Cc1nc2c(OCc3ccc(C(F)(F)F)cc3)cccn2c1N(C)Cc1cccs1	.	-30	.	-11	.	.	.	.	.	.	.
COc1cccc(-c2cccc(NC(=O)C3CCN(CCCn4cccn4)CC3)c2)c1	.	-4	.	16	.	.	.	.	.	.	.
CC(C)C[C@@H](CNCC(=O)[C@H](CC(=O)O)NC(=O)c1[nH]cnc1C(=O)N[C@H](CN)CC(C)C)NC(=O)c1nc[nH]c1C(=O)N[C@@H](C)C(=O)O	.	-2	.	11	.	.	.	.	.	.	.
O=c1[nH]c(-c2ccccn2)nc2ccccc12	5	2	-4	0	2	-5	.	.	.	.	.
O=C(COC(=O)Cc1c(F)cccc1Cl)Nc1nnc(-c2ccccc2)o1	-2	0	.	-31	-1	-4	.	.	.	.	.
Cc1nc(Cl)sc1C(=O)Nc1ccc(C(C)(C)C)cc1	62*	2	0	14	60*	-28	71*	64*	84*	51*	48
O=C(c1ccccc1)c1ccc2ccccc2c1	.	2	.	15	.	.	.	.	.	.	.
CC(=O)Nc1cccc(-c2nc3ccccc3s2)c1	34	-2	-4	-58	22	47	.	.	.	.	.
O=C(/C=C/c1ccco1)Nc1ccc2c(c1)OCCO2	41	0	14	24	38	-14	.	.	.	.	.
CC1CCc2c(sc(NC(=O)c3cccs3)c2C(=O)O)C1 (stereo not drawn)	-4	2	3	-28	76*	88*	86*	86*	92*	66*	86*
C[C@@H](NC(=O)[C@@H]1CCCN1C(=O)[C@@H]1CCCN1C(=O)OC(C)(C)C)c1ccccc1	.	0	.	12	.	.	.	.	.	.	.
CC(C)(C)C(=O)OCc1nc(-c2ccc3c(c2)OCCO3)cs1	88*	0	9	14	86*	89*	90*	90*	71*	77*	59*
CCSc1nnc(Cc2cc(=O)[nH]c(=O)[nH]2)n1-c1cc(C)ccc1C	15	3	-3	16	-6	53*	-4	-1	-6	-5	-4
O=C(c1ccccc1)c1cnc(-c2ccccc2)s1	96*	0	0	6	89*	93*	54*	50	73*	62*	20
COc1cccc(NC(=O)n2ncc3c(C)cccc32)c1	100*	2	35*	20	95*	99*	100*	101*	103*	99*	98*
Cc1ccc(-c2noc(-c3cccs3)n2)cc1	-5	2	4	10	95*	95*	14	97*	103*	90*	70*
SMILES	SENP7 inh	SENP1 inh	HSP90 refold inh	SENP8 block-1	SENP8 block-2	SENP6 inh	SENP8 conf	SENP6 confirm	SENP7 conf	Casp3 select	SENP luc ctr
O=C(CN1CCN(c2ccc(O)cc2)CC1)Nc1ccc2c(c1)OCCCO2	7	-2	.	1	2	7	.	.	.	.	.
CC(C)(CO)NC(=O)CC1C(=O)NCCN1CC(c1ccccc1)c1ccccc1 (stereo not drawn)	-10	-7	-3	-9	-13	-33	.	.	.	.	.
Cc1c(C=O)c(Cl)n(C)c(=O)c1C#N	74*	-101	0	-46	41	2	17	22	9	2	2
CC(NC(=O)Cc1ccccc1)c1ccccc1 (stereo not drawn)	-2	0	-1	7	8	-2	.	.	.	.	.
Cc1cc(OCC(=O)OCC(=O)NCC2CCCO2)ccc1Cl (stereo not drawn)	-7	6	.	1	-11	-4	.	.	.	.	.
CCN(CC)c1ccc(N=Nc2nn(C)c(C)c2[N+](=O)[O-])cc1	63*	4	0	38	54*	78*	-17	-7	19	10	-2

High-throughput results (PubChem)
